Activity calls are given as the source filed them. The rule behind the calls is not given here.
How the values were obtained:
[1] = Toxicity in C57BL/6 mouse implanted with mouse B16-BL6 cells assessed as effect on body weight at 7.5 to 15 mg/kg, ip dosed every day for 18 days; assay type: organism-based; conditions: in vivo, 432 h, in the assay text read “every other day” for “every day”
Outline: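 C57BL/6 mice, six weeks old, received 2.5×10^5 BL6-B16 or E0771 cells s.c. in the dorsolateral flank in PBS. Dosing began once tumours reached about 100 mm³: 7.5 or 15 mg/kg i.p. every other day in 50 μL DMSO. Vehicle and CA-4P 30 mg/kg served as controls. Body weight was monitored, with 5 animals per group.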

Tubulin (Bos taurus) = Tubulin (Bos taurus) (UniProt Q6B856+Q862L2+Q862F3); experiment: Inhibition of [3H]colchicine binding to bovine brain tubulin at 50 uM after 20 mins relative to control
Outline: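 Reaction mixtures held 1 μM tubulin, 5 μM [³H]colchicine and test compound at 5 or 50 μM. Read-out was percent inhibition of colchicine binding.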

HeLa [2] = experiment: Induction of apoptosis in human HeLa cells assessed as decrease in Mcl-1 levels at 50 to 250 nM after 24 hrs by Western blot analysis; assay type: functional, cell-based
Outline: (§1)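 HeLa cells treated 24 h, washed in ice-cold PBS and lysed on ice 30 min. Lysates were spun at 15000 x g, 4 °C. 10 µg protein run on SDS-PAGE and blotted to PVDF. Blots were blocked in 5% BSA overnight at 4 °C and probed 2 h at room temperature. Detection by HRP-secondary and ECL, with bands normalized to β-actin as fold of untreated. Three independent experiments, one-way ANOVA/Dunnett.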

HeLa [3] = experiment: Induction of apoptosis in human HeLa cells assessed as increase in caspase-9 activity at 50 to 250 nM after 24 hrs by Western blot analysis; assay type: functional, cell-based; outline: as §1

O=C1Nc2c(ccc3ccccc23)C1=Cc1c(-c2ccncc2)nc2sccn12
Activity [1]: Non-Toxic
inhibition (Tubulin (Bos taurus)): 51%
Activity (HeLa [2]): Active
Activity (HeLa [3]): Active

Reference: ChEMBL document CHEMBL4316599, “Synthesis, in vitro and in vivo biological evaluation of substituted 3-(5-imidazo[2,1-b]thiazolylmethylene)-2-indolinones as new potent anticancer agents” (Eur J Med Chem, 2019)
